# M4 antag = human M4 muscarinic receptor antagonists, primary screen, CHO cells, Fluo-8 calcium fluorescence | CHO-hM4 cells, ACh EC80 | 360,000 tested, 0.73% active | inhibition, % at 3 µM;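 active = inhibition above its plate's cutoff, the mean inhibition of sample wells plus 3 SD, cut at about 27% in these data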
# Target sequence (P08173 whole entry, looked up): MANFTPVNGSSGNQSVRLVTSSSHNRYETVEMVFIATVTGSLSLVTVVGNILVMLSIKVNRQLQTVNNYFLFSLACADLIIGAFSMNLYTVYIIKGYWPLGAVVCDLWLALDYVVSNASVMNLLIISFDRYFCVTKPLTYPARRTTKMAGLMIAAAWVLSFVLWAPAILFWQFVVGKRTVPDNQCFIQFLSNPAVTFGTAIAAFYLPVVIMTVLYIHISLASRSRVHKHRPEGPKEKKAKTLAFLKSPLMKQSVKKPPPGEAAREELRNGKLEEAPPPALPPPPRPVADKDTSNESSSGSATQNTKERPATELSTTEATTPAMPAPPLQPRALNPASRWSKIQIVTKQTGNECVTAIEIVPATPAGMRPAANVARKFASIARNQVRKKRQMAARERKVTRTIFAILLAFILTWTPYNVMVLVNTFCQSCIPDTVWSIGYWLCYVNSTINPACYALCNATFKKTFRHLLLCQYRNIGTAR
# M5 antag = human M5 muscarinic receptor antagonists, primary screen, CHO cells, Fluo-8 calcium fluorescence. CHO-hM5 cells, ACh EC80. inhibition, % at 3 µM. 360,000 tested, 0.59% active. AID 624040, 2012;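 active = inhibition above a per-plate cutoff, the mean of that plate's test compounds plus 3 SD, cut at about 27% in these data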
# CHRM5 agonist = human M5 muscarinic receptor agonists, primary screen, CHO-K1 cells, Fluo-8 calcium fluorescence; Muscarinic acetylcholine receptor M5 (Homo sapiens), P08912; CHO-K1 hM5 cells; 0% DMSO wells, 100% maximal acetylcholine response; activation, % at 3 µM; 360,000 tested, 0.19% active;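 active = activation above the run's mean over test compounds plus 3 SD, cut at about 23% in these data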;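 note: signal is peak over basal fluorescence ratio across the kinetic read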
# M4 PAM = human M4 muscarinic receptor positive allosteric modulators, primary screen, CHO-K1 cells, Fluo-8 calcium fluorescence; CHO-K1 hM4/Gqi5, ACh EC20; 0% = ACh EC20, 100% = maximal ACh; AID 624126, 2012; activation, % at 3 µM; 360,000 tested, 0.4% active;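 active = activation above its plate's cutoff, the mean activation of sample wells plus 3 SD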
# CHRM5 PAM = human M5 muscarinic receptor positive allosteric modulators, primary screen, CHO-K1 cells, Fluo-8 calcium fluorescence; 360,000 tested, 0.3% active; activation, % at 3 µM; CHO-K1 hM5, ACh EC20 PAM; 0% = ACh EC20, 100% = ACh EC100;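 active = activation above the run cutoff, the mean activation of all test compounds plus 3 SD, cut at about 18% in these data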
#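 Assay system: CHO-K1 hM5 cells. Also added: acetylcholine at EC20 concentration, added after compound. Dosing: 3 µM, single dose. Times: compound preincubation 140 s before EC20 acetylcholine addition. Signal: Fluo-8 calcium fluorescence. Measure: % activation relative to EC20 and EC100 ACh responses. Repeats: singlicate, one well per test compound.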
# M4 ag = human M4 muscarinic receptor agonists, primary screen, CHO-K1 cells, Fluo-8 calcium fluorescence; activation, % at 3 µM; CHO-K1 hM4/Gqi5; vehicle 0%, full acetylcholine response 100%; Muscarinic acetylcholine receptor M4 (Homo sapiens), P08173; 360,000 tested, 0.14% active;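 active = activation above the run mean over all test wells plus 3 SD, cut at about 32% in these data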;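 note: peak over basal fluorescence ratio per well then scaled between controls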
# Hits are given with their value; i = inactive. Only some compounds are listed: those with a hit (about 1.8% of all), similar ones and a draw of the others.
SMILES,M4 antag,M5 antag,CHRM5 agonist,M4 PAM,CHRM5 PAM,M4 ag
Cc1ccc(C(C)C)c(OCC(=O)NC(=S)Nc2ccccc2N2CCOCC2)c1,i,i,i,i,i,i
Nc1c(C(=O)CSc2n[nH]c(-c3ccccc3)n2)c(=O)[nH]c(=O)n1C1CC1,i,i,i,23,i,i
CCOC(=O)C(NC(=O)c1ccccc1)(OCC1(CC)COC1)C(F)(F)F (centres undefined),i,i,i,i,i,i
O=C(CSc1nnc(Cn2nnc3ccccc32)o1)N(Cc1ccc(Cl)cc1)c1ccccc1,i,30,i,i,i,i
CC1(C)Cc2c(cnn2-c2cccc(F)c2)C(NC(=O)c2ccc(=O)[nH]n2)C1 (centres undefined),i,i,i,i,i,i
CC[N+](C)(CC)CCOC(=O)C1c2ccccc2Oc2ccccc21,99.3,98.7,i,i,i,i
CC(C)CCN1C(=O)c2ccccc2C1C(=O)NCc1cccnc1 (centres undefined),i,i,i,20.9,i,i
O=C(Nc1cccc(-c2cnc3ccccc3n2)c1)c1cccc(NC(=O)c2ccco2)c1,41.6,i,i,i,i,i
NS(=O)(=O)c1ccc(-c2ccc(/C=N/Nc3ccc(C(=O)O)cc3)o2)cc1,i,i,i,i,i,i
COCc1cc(C)c2c(N)c(C#N)sc2n1,i,i,i,34,i,i
Cc1ccc(C(=O)c2sc3nc4c(cc3c2N)CCC4)cc1,i,i,i,21,i,i
CCOC(=O)C1=C(C)OC(N)=C(C#N)C1c1cc(F)ccc1F (centres undefined),30,i,i,i,i,i
Cc1c(NC(=O)CSc2nnc(C(C)N(C)C)n2-c2ccccc2)c(=O)n(-c2ccccc2)n1C (centres undefined),i,i,i,i,i,i
CC1=C(C)CS(=O)N(S(=O)(=O)c2ccccc2)C1 (centres undefined),i,i,i,i,i,i
CCCC(CCC)C(=O)Nc1ccc2c(c1)N(C(=O)CN1CCN(C)CC1)c1ccccc1CC2,43.8,31.0,i,i,i,i
COCCNC(=O)[C@@H]1CCCN1C(=O)C1CCN(S(=O)(=O)c2ccc(C)cc2)CC1,i,i,i,i,i,i
CCOc1ccc(CCN2C(=S)N([C@@H](Cc3ccc(O)cc3)CN3CCC[C@@H]3CN3C(=S)NC[C@@H]3CC(C)C)C[C@@H]2Cc2ccccc2)cc1,i,i,i,23.0,i,i
CCc1cc(=O)oc2cc(OCC(=O)O)c(Cl)cc12,i,i,i,i,20.2,i
CCOC(=O)c1cc(-c2ccccc2)sc1NC(=O)C(C)OC(=O)c1cccc(S(=O)(=O)N(C)C)c1 (centres undefined),i,i,i,i,19.9,i
CCc1c(C)c2ccc(OCC(=O)N(C)C)c(C)c2oc1=O,i,i,i,i,i,i
CN(c1cccc2cccnc12)S(=O)(=O)c1ccccc1,i,i,i,i,i,i
O=C1CCCc2c1nc(-c1ccc([N+](=O)[O-])cc1)n2O,i,i,i,i,i,i
CC(=O)NC(=S)Nc1sc2c(c1C(N)=O)CCC(C)C2 (centres undefined),i,i,i,i,i,i
COc1ccc(-c2nc3ccc(Br)cn3c2Cc2ccccc2)cc1OC,i,i,i,i,i,i
O=C(Nc1ccc(Nc2ccccc2)cc1)c1ccc(Br)cc1,i,i,i,i,i,i
SMILES,M4 antag,M5 antag,CHRM5 agonist,M4 PAM,CHRM5 PAM,M4 ag
NC(=O)c1c(NC(=O)Cn2cnc([N+](=O)[O-])n2)sc2c1CCCC2,28,i,i,i,i,i
CCCCOC(=O)CSc1nc(N)c(C#N)c(-c2ccc(OC)cc2)c1C#N,i,i,i,i,23.1,i
O=C(C=Cc1ccc2c(c1)OCO2)c1ccccc1,i,i,i,i,i,i
C=CCn1c(SCC(=O)NCCC2=CCCCC2)nc2ccc(Cl)cc2c1=O,i,i,i,i,30.2,i
COc1cc(Cn2c3ccc(NC(=O)CCc4ccc(O)cc4)cc3c(=O)n2C)ccc1F,i,i,i,i,i,i
Cc1cccc(N2CCN(C(=O)CCn3c(=S)[nH]c4cc5c(cc4c3=O)OCO5)CC2C)c1 (centres undefined),40,i,i,31,i,i
Cc1cccnc1C(NC(=O)C1CCN(Cc2ccc(Oc3ccccc3)cc2)CC1)c1ccccc1 (centres undefined),29.4,i,i,i,i,i
c1ccc2c(c1)OC(CCCN1CCCCC1)c1ccccc1S2 (centres undefined),i,i,i,i,i,i
CCOC(=O)c1cnc2c(C)cccc2c1Nc1cccc(C(=O)O)c1,29.8,i,i,i,i,i
Cc1ccc(F)cc1C(=O)N1CCCCC1c1cc(C(=O)NC(C)C)no1 (centres undefined),i,i,i,i,i,i
COCCCN(C(=O)c1cc(Cl)nc2ccccc12)c1c(N)n(Cc2ccccc2)c(=O)[nH]c1=O,i,i,i,i,i,i
COc1ccccc1N1C(=O)C2C3C=CC(CC3)C2C1=O (centres undefined),i,i,i,i,i,i
CC(C)NC(=O)N1c2ccccc2Sc2ccccc21,i,i,i,i,i,i
O=C(Nc1nccs1)c1ncc(Cl)c(Cl)c1Cl,i,30,i,i,i,i
CN1CCCC(CN2c3ccccc3Sc3ccccc32)C1 (centres undefined),86,99,i,i,i,i
Cc1nc2ccc(C(=O)N(C)Cc3ccco3)cn2c1N(C)CC1CCCCC1,i,i,i,i,i,i
O=C(Nc1ccc(Br)cc1)c1ccc(F)c(S(=O)(=O)NCc2cccs2)c1,i,38.0,i,i,i,i
COc1ccccc1C(CC(=O)c1ccccc1)C(=O)c1ccccc1 (centres undefined),27.4,i,i,i,i,i
Cc1cc(C)c(OCC(=O)Nc2ccccc2N2CCOCC2)c(C)c1,35,i,28,i,i,i
CCCCn1c(N)c(N(CCC(C)C)C(=O)C2CC(=O)N(Cc3ccc(C)cc3)C2)c(=O)[nH]c1=O (centres undefined),i,i,i,28,i,i
Cc1ccc2cc(CN(Cc3ccc4c(c3)OCO4)Cc3nnnn3Cc3ccco3)c(=O)[nH]c2c1C,i,i,i,22.5,i,i

# From PubChem
